ChEMBL document CHEMBL1156309, “Design and optimization of a substituted amino propanamide series of renin inhibitors for the treatment of hypertension” (Bioorg Med Chem Lett, 2010)

Experiments:
[1] = Volume of distribution at steady state in Sprague-Dawley rat at 30 mg/kg, po and 5 mg/kg, iv; format: ADME, organism-based; settings: in vivo, read-out: Vdss
[2] = Half life in Sprague-Dawley rat at 30 mg/kg, po and 5 mg/kg, iv; format: ADME, organism-based; settings: in vivo
[3] = Oral bioavailability in Beagle dog at 3 mg/kg; format: ADME, organism-based, Canis lupus familiaris; settings: in vivo
[4] = AUC in Sprague-Dawley rat at 30 mg/kg, po; format: ADME, organism-based; parameters: dose 30 mg/kg, route oral; settings: plasma
[5] = AUC in Beagle dog at 3 mg/kg, po; format: ADME, organism-based, Canis lupus familiaris; parameters: dose 3 mg/kg, route oral; settings: plasma
[6] = Volume of distribution at steady state in Beagle dog at 3 mg/kg, po and 1 mg/kg, iv; format: ADME, organism-based, Canis lupus familiaris; settings: in vivo, read-out: Vdss
Rattus norvegicus = assay: Antihypertensive activity in telemetered double-transgenic rat assessed as decrease in blood pressure at 3 mg/kg, po after 2 days; format: functional
Procedure, shortened: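 Telemetered double-transgenic rats (n = 8) dosed orally at 3 mpk. Blood pressure monitored by telemetry; maximum fall in mm Hg and duration of action recorded.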

[7] = Half life in Beagle dog at 3 mg/kg, po and 1 mg/kg, iv; format: ADME, organism-based, Canis lupus familiaris; settings: in vivo
[8] = Clearance in Beagle dog at 3 mg/kg, po and 1 mg/kg, iv; format: ADME, organism-based, Canis lupus familiaris; settings: in vivo
[9] = Clearance in Sprague-Dawley rat at 30 mg/kg, po and 5 mg/kg, iv; format: ADME, organism-based; settings: in vivo
Cytochrome P450 3A4 = Cytochrome P450 3A4 (Homo sapiens, UniProt P08684); assay: Inhibition of CYP3A4 after 30 mins; format: ADME
Cytochrome P450 3A4, sequence (P08684 whole entry): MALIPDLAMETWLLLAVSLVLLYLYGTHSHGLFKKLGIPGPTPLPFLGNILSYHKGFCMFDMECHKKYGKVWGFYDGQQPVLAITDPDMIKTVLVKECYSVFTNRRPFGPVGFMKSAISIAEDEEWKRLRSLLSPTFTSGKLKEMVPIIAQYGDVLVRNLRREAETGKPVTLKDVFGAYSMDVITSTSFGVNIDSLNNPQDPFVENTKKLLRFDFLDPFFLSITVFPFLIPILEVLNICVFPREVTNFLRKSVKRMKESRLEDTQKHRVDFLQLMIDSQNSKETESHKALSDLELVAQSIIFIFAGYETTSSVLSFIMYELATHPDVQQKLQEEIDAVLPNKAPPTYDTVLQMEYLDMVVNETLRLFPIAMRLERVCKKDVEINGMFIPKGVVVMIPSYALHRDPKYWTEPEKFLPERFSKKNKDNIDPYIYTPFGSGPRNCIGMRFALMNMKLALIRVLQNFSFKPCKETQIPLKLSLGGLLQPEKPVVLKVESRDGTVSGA

[10] = Oral bioavailability in Sprague-Dawley rat at 30 mg/kg; format: ADME, organism-based; settings: in vivo
Renin [11] = molecular target: T1, Renin (Homo sapiens, UniProt P00797); assay: Inhibition of human recombinant renin in human citreated-plasma
T1 sequence (P00797 whole entry): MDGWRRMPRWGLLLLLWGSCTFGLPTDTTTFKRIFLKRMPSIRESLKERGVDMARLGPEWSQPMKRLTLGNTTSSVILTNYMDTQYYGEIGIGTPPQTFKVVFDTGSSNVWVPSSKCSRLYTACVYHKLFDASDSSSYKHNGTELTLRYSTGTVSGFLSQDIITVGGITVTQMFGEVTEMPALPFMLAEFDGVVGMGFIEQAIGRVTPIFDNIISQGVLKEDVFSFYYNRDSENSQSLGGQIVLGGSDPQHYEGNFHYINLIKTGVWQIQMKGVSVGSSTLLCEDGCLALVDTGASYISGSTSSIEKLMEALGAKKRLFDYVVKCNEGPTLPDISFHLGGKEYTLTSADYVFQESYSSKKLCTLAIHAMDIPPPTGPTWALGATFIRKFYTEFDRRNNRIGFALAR
Procedure, shortened: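 Pooled human citrate plasma supplemented with recombinant human renin (150 pg/mL final). Compounds in DMSO at various concentrations added to plasma mixed with trapping anti-Angl antibody (final antiserum dilution 1:50,000) in Tris/EDTA, pH 7.2; incubation 2 h at 37 °C. Angl accumulation read by immunoassay; IC50 from curve fit. Average of at least two replicates.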

Renin [12] = molecular target: T1, Renin; assay: Inhibition of human recombinant renin in PBS buffer at pH 7.4
Procedure, shortened: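 Recombinant human renin (3 pg/µL) in PBS with 1 mM EDTA, 0.1% BSA, pH 7.4, with human tetradecapeptide (1-14) substrate and hydroxyquinoline sulfate. Compounds diluted in DMSO; incubation 3 h at 37 °C. Angl accumulation measured; percent inhibition at each concentration, IC50 from curve fit. Average of at least two replicates.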

Canis familiaris = assay: Antihypertensive activity in Beagle assessed as prolongation of CV intervals at 12 uM, iv after 2 days; format: functional, Canis lupus familiaris
Procedure, shortened: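 Beagle dogs given compound intravenously up to 12 µM plasma exposure. QTc, PR and QRS intervals monitored for prolongation.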

Row | Structure (SMILES) | IC50 (Renin [11]) [nM] | IC50 (Renin [12]) [nM] | other results
1 | COCCCc1cc(CN(C(=O)[C@@H](CN)Cc2ccc(CCCOc3c(Cl)cc(C)cc3Cl)cc2)C2CC2)cc(OCCOC)c1 | – | – | Vd [1]: 3.6 L/kg; half-life [2]: 4 h; bioavailability [3]: 36%; AUC [4]: 27.5 µM·h; AUC [5]: 0.7 µM·h; Vd [6]: 15 L/kg; Activity (Rattus norvegicus): 35 mmHg; half-life [7]: 7.5 h; clearance [8]: 35 mL/min/kg; clearance [9]: 13 mL/min/kg; IC50 (Cytochrome P450 3A4): 1300 nM; bioavailability [10]: 48%
2 | CNCC(Cc1ccc(CCCOc2c(F)ccc(F)c2Cl)cc1)C(=O)N(Cc1cccc(Cl)c1Cl)C1CC1 (stereo unspecified) | 350 | 1.9 | –
3 | Cc1cc(Cl)c(OCCCc2ccc(C[C@@H](CN)C(=O)N(Cc3cc(CCCC#N)ccc3Cl)C3CC3)cc2)c(Cl)c1 | 4.6 | 0.11 | –
4 | COCCCc1ccc(Cl)c(CN(C(=O)C(CN)Cc2ccc(CCCOc3c(Cl)cc(C)cc3Cl)cc2)C2CC2)c1 (racemic) | 5.8 | 0.26 | –
5 | COCCOc1ccc(Cl)c(CN(C(=O)C(CN)Cc2ccc(CCCOc3c(Cl)cc(C)cc3Cl)cc2)C2CC2)c1 (stereo unspecified) | – | 0.21 | –
6 | Cc1cc(Cl)c(OCCCc2ccc(CC(CN)C(=O)N(Cc3cccc(Cl)c3Cl)C3CC3)cc2)c(Cl)c1 (stereo unspecified) | 29 | 0.4 | –
7 | Cc1cc(Cl)c(OCCCc2ccc(CC(CN)C(=O)N(Cc3cc(CCC#N)ccc3Cl)C3CC3)cc2)c(Cl)c1 (stereo unspecified) | 10 | 0.27 | –
8 | O=C(C(CNCc1ccccc1)Cc1ccc(CCCOc2c(F)ccc(F)c2Cl)cc1)N(Cc1cccc(Cl)c1Cl)C1CC1 (stereo unspecified) | – | 260 | –
9 | NCCC(CC(=O)N(Cc1cccc(Cl)c1Cl)C1CC1)c1ccc(CCCOc2c(F)ccc(F)c2Cl)cc1 (stereo unspecified) | – | 650 | –
10 | COCCc1ccc(Cl)c(CN(C(=O)C(CN)Cc2ccc(CCCOc3c(Cl)cc(C)cc3Cl)cc2)C2CC2)c1 (stereo unspecified) | – | 0.19 | –
11 | COCCCc1cc(CN(C(=O)C(CN)Cc2ccc(CCCOc3c(Cl)cc(C)cc3Cl)cc2)C2CC2)c(Cl)cn1 (stereo unspecified) | 2.2 | 0.19 | –
12 | Cc1cc(Cl)c(OCCCc2ccc(CC(CN)C(=O)N(Cc3cc(CCCN(C)C)ccc3Cl)C3CC3)cc2)c(Cl)c1 (stereo unspecified) | 103 | 1.5 | –
13 | Cc1cc(Cl)c(OCCCc2ccc(CC(CN)C(=O)N(Cc3cc(CCCO)ccc3Cl)C3CC3)cc2)c(Cl)c1 (stereo unspecified) | 6.4 | 0.09 | –
14 | NCC(Cc1ccc(CCCOc2c(F)ccc(F)c2Cl)cc1)C(=O)N(Cc1cccc(Cl)c1Cl)C1CC1 (racemic) | 21 | 0.79 | –
15 | CC(CN)(Cc1ccc(CCCOc2c(F)ccc(F)c2Cl)cc1)C(=O)N(Cc1cccc(Cl)c1Cl)C1CC1 (stereo unspecified) | – | 210 | –
16 | COCCCc1cc(CN(C(=O)C(CN)Cc2ccc(CCCOc3c(Cl)cc(C)cc3Cl)cc2)C2CC2)c(Cl)c[n+]1[O-] (stereo unspecified) | 1.8 | 0.3 | –
17 | COCCCc1ccc(Cl)c(CN(C(=O)[C@H](CN)Cc2ccc(CCCOc3c(Cl)cc(C)cc3Cl)cc2)C2CC2)c1 | 2.4 | 0.09 | Vd [1]: 12 L/kg; half-life [2]: 6 h; bioavailability [3]: 32%; AUC [4]: 8.3 µM·h; AUC [5]: 1.3 µM·h; Vd [6]: 8.4 L/kg; Activity (Rattus norvegicus): 27 mmHg; half-life [7]: 17 h; clearance [8]: 16 mL/min/kg; clearance [9]: 35 mL/min/kg; IC50 (Cytochrome P450 3A4): 130 nM; Activity (Canis familiaris): <5%; bioavailability [10]: 41%
18 | COCCCc1cc(Cl)c(Cl)c(CN(C(=O)C(CN)Cc2ccc(CCCOc3c(Cl)cc(C)cc3Cl)cc2)C2CC2)c1 (stereo unspecified) | 31 | 0.26 | –
19 | CC(=O)N(C)Cc1ccc(Cl)c(CN(C(=O)C(CN)Cc2ccc(CCCOc3c(Cl)cc(C)cc3Cl)cc2)C2CC2)c1 (stereo unspecified) | 250 | 2.9 | –
